# Assay results from ChEMBL document CHEMBL4229393, “Duocarmycin SA, a potent antitumor antibiotic, sensitizes glioblastoma cells to proton radiation” (Bioorg Med Chem Lett, 2018).
# Calls of active or inactive are those of the source. No cut-off for these calls is given here.
# Tests used:
# U138-MG [1] = test: Induction of necrosis in human U138MG cells at 0.1 nM after 72 hrs by 7-AAD staining based flow cytometry; format: functional, cell-based
# Summary of the method: (§1)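 U-138 MG cells were treated with 0.1 nM drug and analysed by flow cytometry at 72 h: annexin V binding for apoptosis and 7-AAD uptake for necrosis.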
# U138-MG [2] = test: Cytotoxicity against human U138MG cells assessed as decrease in cell viability at 0.5 to 1 nM after 72 hrs in presence of 2 Gy dose of proton irradiation by trypan blue dye based assay; format: functional
# Summary of the method: (§2)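 U-138 MG cells received the drug at 0.1, 0.5 or 1.0 nM, alone or combined with a 2 Gy proton exposure. Viable cell number was counted at 72 h. The dose enhancement ratio was calculated from combined versus single treatments.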
# U138-MG [3] = test: Cytotoxicity against human U138MG cells assessed as decrease in cell viability after 72 hrs by trypan blue dye based assay; format: functional
# U138-MG [4] = test: Anticlonogenic activity against human U138MG cells assessed as dose enhancement ratio pretreated for 2 hrs followed by 1 to 8 Gy dose of proton irradiation measured after 10 to 14 days by methylene blue staining based method; format: functional
# Summary of the method: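 U-138 MG clonogenic assay: cells were pretreated with 0.001 nM drug, then given 1–8 Gy protons. Colonies of 50 or more cells were counted at 14 days. The ratio compares the combined survival fraction with that expected from each modality given separately.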
# U138-MG [5] = test: Induction of apoptosis in human U138MG cells assessed as dose enhancement ratio at 0.1 nM after 72 hrs in presence of 2 Gy dose of proton irradiation by Annexin V staining based flow cytometry; format: functional
# Summary of the method: (§3)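 Flow cytometry of U-138 MG cells 72 h after 0.1 nM drug combined with 2 Gy protons: annexin V for apoptosis, 7-AAD for necrosis. The enhancement ratio was derived against single treatments.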
# U138-MG [6] = test: Anticlonogenic activity against human U138MG cells assessed as decrease in cell survival after 14 days by methylene blue staining based method; format: functional; details: 336 h
# Summary of the method: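 Clonogenic survival of U-138 MG human glioblastoma cells after drug exposure alone. Colonies of 50 or more cells were counted 14 days after exposure, and survival curves were calculated from the counts.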
# U138-MG [7] = test: Induction of apoptosis in human U138MG cells at 0.1 nM after 72 hrs by Annexin V staining based flow cytometry; format: functional, cell-based; summary of the method: as §1
# U138-MG [8] = test: Induction of necrosis in human U138MG cells assessed as dose enhancement ratio at 0.1 nM after 72 hrs in presence of 2 Gy dose of proton irradiation by 7-AAD staining based flow cytometry; format: functional; summary of the method: as §3
# U138-MG [9] = test: Cytotoxicity against human U138MG cells assessed as cell survival at 0.5 nM after 72 hrs by trypan blue dye based assay; format: functional; details: read-out: Survival
# U138-MG [10] = test: Cytotoxicity against human U138MG cells assessed as cell survival at higher doses after 72 hrs by trypan blue dye based assay; format: functional
# U138-MG [11] = test: Cytotoxicity against human U138MG cells assessed as cell survival at 0.1 nM after 72 hrs by trypan blue dye based assay; format: functional; details: read-out: Survival
# U138-MG [12] = test: Anticlonogenic activity against human U138MG cells assessed as decrease in cell survival pretreated for 2 hrs followed by 1 to 8 Gy dose of proton irradiation measured after 10 to 14 days by methylene blue staining based method; format: functional; details: light or radiation study
# Summary of the method: (§4)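 U-138 MG cells were exposed to 0.001 nM drug before proton irradiation at 1–8 Gy. Colonies of at least 50 cells were counted 14 days after exposure, and survival fractions and curves were derived.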
# U138-MG [13] = test: Anticlonogenic activity against human U138MG cells assessed as cell survival at 0.001 nM pretreated for 2 hrs followed by 1 to 8 Gy dose of proton irradiation measured after 10 to 14 days by methylene blue staining based method; format: functional; details: light or radiation study, read-out: Survival; summary of the method: as §4
# U138-MG [14] = test: Induction of apoptosis in human U138MG cells at 0.1 nM after 72 hrs in presence of 6 Gy dose of proton irradiation by Annexin V staining based flow cytometry; format: functional, cell-based
# U138-MG [15] = test: Induction of necrosis in human U138MG cells at 0.1 nM after 72 hrs in presence of 6 Gy dose of proton irradiation by 7-AAD staining based flow cytometry; format: functional, cell-based
# U138-MG [16] = test: Cytotoxicity against human U138MG cells assessed as dose enhancement ratio at 0.1 nM after 72 hrs in presence of 2 Gy dose of proton irradiation by trypan blue dye based assay; format: functional; summary of the method: as §2
smiles,measurement,setting,value
COC(=O)c1cc2c([nH]1)C(=O)C=C1N(C(=O)c3cc4cc(OC)c(OC)c(OC)c4[nH]3)C[C@H]3C[C@]123 [DUOCARMYCIN],Activity,U138-MG [1],Active
same,Activity,U138-MG [2],Active
same,Activity,U138-MG [3],Dose-dependent effect
same,IC50,U138-MG [3],0.4 nM
same,Ratio,U138-MG [4],2.17
same,Ratio,U138-MG [5],2.5
same,IC50,U138-MG [6],0.0018 nM
same,Activity,U138-MG [7],Active
same,Ratio,U138-MG [8],4
same,viability at 0.0005 µM,U138-MG [9],25%
same,Activity,U138-MG [10],Active
same,viability at 0.0001 µM,U138-MG [11],65%
same,IC50,U138-MG [12],0.443 nM
same,viability at 1 pM,U138-MG [13],54%
same,Activity,U138-MG [14],inactive
same,Activity,U138-MG [15],inactive
same,Ratio,U138-MG [16],1.6
